One test concerns the target DNA gyrase subunit B (Escherichia coli, UniProt P0AES6). Briefly: Inhibition of Escherichia coli JM109 DNA gyrase subunit B assessed as ATP hydrolysis by ATPase assay.
In test [1] the target is DNA gyrase subunit A (Escherichia coli K-12) (UniProt P0AES4). Description: Inhibition of Escherichia coli K-12 DNA gyrase A expressed in Escherichia coli DC2 assessed as compound concentration required for => 4-fold induction of luxCDABE operon by reported gene assay. A digest of the protocol: (§1)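 E. coli DC2 carrying a gyrA or sulA promoter–luxCDABE (Photorhabdus) fusion plasmid. Grown overnight at 37°C in LB with 2 μg/ml tetracycline, then diluted 1:100 in LB without tetracycline and precultured 1.5 h at 37°C. Compounds were added from DMSO stocks to 1% final DMSO and incubated 5 h at 37°C. Bioluminescence was divided by A595, and induction factor is the treated/untreated ratio. The value is the lowest test concentration giving ≥4-fold induction.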

Test [2] concerns the target T1, Cell division inhibitor SulA (Escherichia coli K-12) (UniProt P0AFZ5).
T1 sequence (whole entry): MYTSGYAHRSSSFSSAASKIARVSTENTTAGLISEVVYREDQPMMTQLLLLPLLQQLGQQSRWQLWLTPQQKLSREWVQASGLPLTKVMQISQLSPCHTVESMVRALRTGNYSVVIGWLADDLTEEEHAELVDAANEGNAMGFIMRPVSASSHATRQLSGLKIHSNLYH
Briefly: Inhibition of Escherichia coli K-12 DNA sulA expressed in Escherichia coli DC2 assessed as compound concentration required for => 4-fold induction of luxCDABE operon by reported gene assay. The procedure, abridged:
as §1

Test [3] has as its system Staphylococcus aureus. Description: Antibacterial activity against Staphylococcus aureus ATCC 29213 by broth microdilution method. The test is classed as functional.
The subject of test [4] is Staphylococcus aureus. Description: Antibacterial activity against Staphylococcus aureus ATCC 43300 by broth microdilution method. The test is classed as functional.
Test [5] concerns Staphylococcus aureus. Briefly: Antibacterial activity against Staphylococcus aureus 80CR5 by broth microdilution method. The class given is functional.
For test [6], the system named is Streptococcus pneumoniae. Description: Antibacterial activity against Streptococcus pneumoniae ATCC 49619 by broth microdilution method. The test is classed as functional.
The subject of test [7] is Streptococcus pneumoniae. Briefly: Antibacterial activity against Streptococcus pneumoniae SL336-T by broth microdilution method. The test is classed as functional.
The subject of test [8] is Streptococcus pneumoniae. Briefly: Antibacterial activity against Streptococcus pneumoniae TUPELO by broth microdilution method. The test is classed as functional.
Another test concerns Enterococcus faecalis. Briefly: Antibacterial activity against Enterococcus faecalis ATCC 29212 by broth microdilution method. The class given is functional.
For a further test, the system named is Enterococcus faecium. Briefly: Antibacterial activity against Enterococcus faecium ATCC 19434 by broth microdilution method. The class given is functional.
Test [9] has as its system Escherichia coli. Briefly: Antibacterial activity against Escherichia coli ATCC 25922 by broth microdilution method. The test is classed as functional.
Test [10] deals with Escherichia coli. Briefly: Antibacterial activity against Escherichia coli UB1005 by broth microdilution method. The test is classed as functional.
Test [11] relates to Escherichia coli. Description: Antibacterial activity against Escherichia coli DC2 by broth microdilution method. The test is classed as functional.
A further test concerns Klebsiella pneumoniae. Description: Antibacterial activity against Klebsiella pneumoniae ATCC 27736 by broth microdilution method. The test is classed as functional.
The test system of test [12] is Pseudomonas aeruginosa. Description: Antibacterial activity against Pseudomonas aeruginosa ATCC 27853 by broth microdilution method. The class given is functional.
The subject of test [13] is Pseudomonas aeruginosa. Description: Antibacterial activity against Pseudomonas aeruginosa K799/WT by broth microdilution method. The class given is functional.
Test [14] has as its system Pseudomonas aeruginosa. Description: Antibacterial activity against Pseudomonas aeruginosa K799/61 by broth microdilution method. The test is classed as functional.
Test [15] concerns the target DNA gyrase (Escherichia coli). Briefly: Inhibition of Escherichia coli JM109 DNA gyrase assessed as DNA triple helix formation by supercoiling assay.

In brackets after ≈: the same amount, converted by molar mass. Activity calls are given as the source filed them. The calls are words filed in the database; no cut-off is given here. A value given as a limit tells only on which side of the number the result lay.

Chain of DNA gyrase subunit A (Escherichia coli K-12) (P0AES4 whole entry, the tested form may be a part): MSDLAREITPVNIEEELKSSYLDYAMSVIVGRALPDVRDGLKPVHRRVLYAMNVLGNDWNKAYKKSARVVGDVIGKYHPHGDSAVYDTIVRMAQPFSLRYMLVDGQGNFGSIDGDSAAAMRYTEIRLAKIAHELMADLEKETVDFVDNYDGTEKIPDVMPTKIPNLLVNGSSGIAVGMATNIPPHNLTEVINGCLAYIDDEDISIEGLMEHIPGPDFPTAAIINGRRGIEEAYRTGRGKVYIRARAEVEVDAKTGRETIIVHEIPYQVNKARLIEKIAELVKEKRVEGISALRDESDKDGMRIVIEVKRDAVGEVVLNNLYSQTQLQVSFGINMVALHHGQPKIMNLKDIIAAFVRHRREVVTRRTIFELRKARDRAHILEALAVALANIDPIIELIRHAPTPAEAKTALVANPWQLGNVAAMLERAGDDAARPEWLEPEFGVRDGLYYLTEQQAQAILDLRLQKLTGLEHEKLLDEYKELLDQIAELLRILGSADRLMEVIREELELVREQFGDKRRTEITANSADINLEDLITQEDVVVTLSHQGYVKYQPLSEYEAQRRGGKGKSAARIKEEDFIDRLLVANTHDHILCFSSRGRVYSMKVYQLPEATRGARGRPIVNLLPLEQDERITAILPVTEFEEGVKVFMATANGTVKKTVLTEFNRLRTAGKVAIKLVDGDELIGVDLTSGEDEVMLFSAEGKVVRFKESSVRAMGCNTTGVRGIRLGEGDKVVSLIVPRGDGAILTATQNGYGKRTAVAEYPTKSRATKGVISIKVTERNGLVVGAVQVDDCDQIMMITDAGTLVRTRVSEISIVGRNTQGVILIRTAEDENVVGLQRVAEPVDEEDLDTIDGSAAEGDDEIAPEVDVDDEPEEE

On to `CO[C@@H]1[C@@H](OC(=O)c2ccc(C)[nH]2)[C@@H](O)[C@H](Oc2ccc3c(O)c(NC(=O)c4cc(C)c(O)c(C)c4)c(=O)oc3c2)OC1(C)C`, for which the IC50 on DNA gyrase subunit B came out at 229 nM; in [15] it was 120 nM. Also, the Activity in test [1] was greater than 100 µM. In addition, in [2], the result was inactive. For the same compound, the MIC is 4 µg/mL (≈ 6.42 µM) in the test with Staphylococcus aureus [3]; 4 µg/mL (≈ 6.42 µM) against Staphylococcus aureus [4]; greater than 32 µg/mL in the test with Staphylococcus aureus [5]; 8 µg/mL (≈ 12.8 µM) against Streptococcus pneumoniae [6]; 16 µg/mL (≈ 25.7 µM) in the test on Streptococcus pneumoniae [7]; 16 µg/mL (≈ 25.7 µM) in the test on Streptococcus pneumoniae [8]. For the same compound, the MIC was 16 µg/mL (≈ 25.7 µM) against Enterococcus faecalis; greater than 32 µg/mL in the test with Enterococcus faecium; greater than 32 µg/mL with Escherichia coli [9]; greater than 32 µg/mL in the test with Escherichia coli [10]; greater than 32 µg/mL in the test with Escherichia coli [11]; greater than 32 µg/mL in the test with Klebsiella pneumoniae. The MIC against Pseudomonas aeruginosa [12] was greater than 32 µg/mL; against Pseudomonas aeruginosa [13], greater than 32 µg/mL; in the test with Pseudomonas aeruginosa [14] it was 8 µg/mL (≈ 12.8 µM).
`CCCc1cc(C(=O)Nc2c(O)c3ccc(O[C@@H]4OC(C)(C)[C@H](OC)[C@@H](OC(=O)c5ccc(C)[nH]5)[C@H]4O)c(C)c3oc2=O)ccc1O`: the IC50 on DNA gyrase subunit B was found to be 84 nM; in test [15], 19 nM. For the same compound, the figures for the Activity in test [1] and in test [2] were 3.1 µM and 1.6 µM, respectively. In addition, the MIC was no more than 0.06 µg/mL in the test with Staphylococcus aureus [3]; no more than 0.06 µg/mL with Staphylococcus aureus [4]; 32 µg/mL (≈ 49.2 µM) in the test with Staphylococcus aureus [5]; 2 µg/mL (≈ 3.07 µM) against Streptococcus pneumoniae [6]; 2 µg/mL (≈ 3.07 µM) against Streptococcus pneumoniae [7]; 4 µg/mL (≈ 6.15 µM) in the test with Streptococcus pneumoniae [8]. Besides, the MIC was 16 µg/mL (≈ 24.6 µM) with Enterococcus faecalis; greater than 32 µg/mL against Enterococcus faecium; greater than 32 µg/mL against Escherichia coli [9]; greater than 32 µg/mL against Escherichia coli [10]; 8 µg/mL (≈ 12.3 µM) against Escherichia coli [11]; greater than 32 µg/mL in the test with Klebsiella pneumoniae. Further, the results for the MIC against Pseudomonas aeruginosa [12], against Pseudomonas aeruginosa [13] and in the test with Pseudomonas aeruginosa [14] were greater than 32 µg/mL, greater than 32 µg/mL and 0.5 µg/mL (≈ 0.768 µM), respectively.
For `CO[C@@H]1[C@@H](OC(=O)c2ccc(C)[nH]2)[C@@H](O)[C@H](Oc2ccc3c(O)c(NC(=O)c4ccc(SC)cc4)c(=O)oc3c2Cl)OC1(C)C`, the IC50 came to 84 nM on DNA gyrase subunit B and 20 nM in [15]. The Activity in [1] was 3.1 µM; in [2], 12.5 µM. Besides, the MIC in the test on Staphylococcus aureus [3] amounted to 0.125 µg/mL (≈ 0.19 µM); against Staphylococcus aureus [4], 0.25 µg/mL (≈ 0.379 µM); against Staphylococcus aureus [5], 32 µg/mL (≈ 48.6 µM); against Streptococcus pneumoniae [6] it was 2 µg/mL (≈ 3.03 µM); in the test on Streptococcus pneumoniae [7], 4 µg/mL (≈ 6.07 µM); against Streptococcus pneumoniae [8], 16 µg/mL (≈ 24.3 µM). The MIC against Enterococcus faecalis is 32 µg/mL (≈ 48.6 µM); in the test on Enterococcus faecium, greater than 32 µg/mL; against Escherichia coli [9], greater than 32 µg/mL; in the test on Escherichia coli [10] it was greater than 32 µg/mL; against Escherichia coli [11], 8 µg/mL (≈ 12.1 µM); against Klebsiella pneumoniae, greater than 32 µg/mL. Besides, the MIC in the test with Pseudomonas aeruginosa [12] was greater than 32 µg/mL; against Pseudomonas aeruginosa [13] it was greater than 32 µg/mL; in the test on Pseudomonas aeruginosa [14], 2 µg/mL (≈ 3.03 µM).
As for `CO[C@@H]1[C@@H](OC(=O)c2ccc(C)[nH]2)[C@@H](O)[C@H](Oc2ccc3c(O)c(NC(=O)c4cc(C)c(O)c(C)c4)c(=O)oc3c2Cl)OC1(C)C`, the IC50 on DNA gyrase subunit B came out at 65 nM; in test [15], 17 nM. In addition, the Activity amounted to 13 µM in test [1] and 6.3 µM in [2]. Further, the MIC in the test on Staphylococcus aureus [3] was 0.125 µg/mL (≈ 0.19 µM); in the test with Staphylococcus aureus [4], 0.25 µg/mL (≈ 0.38 µM); against Staphylococcus aureus [5], 32 µg/mL (≈ 48.7 µM); against Streptococcus pneumoniae [6] it was 4 µg/mL (≈ 6.09 µM); in the test with Streptococcus pneumoniae [7] it was 8 µg/mL (≈ 12.2 µM); with Streptococcus pneumoniae [8], 8 µg/mL (≈ 12.2 µM). Moreover, the MIC against Enterococcus faecalis is 16 µg/mL (≈ 24.4 µM); in the test with Enterococcus faecium, greater than 32 µg/mL; in the test on Escherichia coli [9], greater than 32 µg/mL; in the test on Escherichia coli [10], greater than 32 µg/mL; in the test on Escherichia coli [11], 16 µg/mL (≈ 24.4 µM); with Klebsiella pneumoniae, greater than 32 µg/mL. The minimum inhibitory concentration (MIC) is greater than 32 µg/mL against Pseudomonas aeruginosa [12], greater than 32 µg/mL with Pseudomonas aeruginosa [13] and 1 µg/mL (≈ 1.52 µM) against Pseudomonas aeruginosa [14].
As for `COc1cc(/C=C/C(=O)Nc2c(O)c3ccc(O[C@@H]4OC(C)(C)[C@H](OC)[C@@H](OC(=O)c5ccc(C)[nH]5)[C@H]4O)c(Cl)c3oc2=O)ccc1O`, the IC50 stood at 263 nM at DNA gyrase subunit B and 43 nM in test [15]. The values for the Activity in [1] and in [2] were 6.3 µM and 3.1 µM, respectively. Also, the MIC against Staphylococcus aureus [3] was 0.5 µg/mL (≈ 0.73 µM); with Staphylococcus aureus [4], 0.5 µg/mL (≈ 0.73 µM); against Staphylococcus aureus [5] it was greater than 32 µg/mL; in the test on Streptococcus pneumoniae [6], 8 µg/mL (≈ 11.7 µM); against Streptococcus pneumoniae [7], 8 µg/mL (≈ 11.7 µM); in the test on Streptococcus pneumoniae [8] it was 16 µg/mL (≈ 23.4 µM). The MIC with Enterococcus faecalis is 32 µg/mL (≈ 46.7 µM); in the test on Enterococcus faecium, greater than 32 µg/mL; in the test on Escherichia coli [9] it was greater than 32 µg/mL; against Escherichia coli [10] it was greater than 32 µg/mL; in the test on Escherichia coli [11], 16 µg/mL (≈ 23.4 µM); in the test on Klebsiella pneumoniae it was greater than 32 µg/mL. The results for the MIC against Pseudomonas aeruginosa [12], in the test with Pseudomonas aeruginosa [13] and in the test on Pseudomonas aeruginosa [14] were greater than 32 µg/mL, greater than 32 µg/mL and 2 µg/mL (≈ 2.92 µM), respectively.

(Values after ChEMBL document CHEMBL1275417, “Biological activities of novel gyrase inhibitors of the aminocoumarin class” (Antimicrob Agents Chemother, 2008).)
